Reference: ChEMBL document CHEMBL5252557

Assays:
[1] = target: Programmed cell death protein 1/Programmed cell death 1 ligand 1 (Homo sapiens, UniProt Q15116+Q9NZQ7); test: Inhibition of C-terminal his tagged human PD-1/human Fc tagged PDL-1 interaction expressed in HEK293 cells incubated for 2 hrs AlphaScreen assay; format: cell-based
[2] = target: Angiotensin-converting enzyme 2 (Homo sapiens, UniProt Q9BYF1); test: Inhibition of his-tagged SARS-COV2 S-RBD binding to C-terminal Fc-tagged human ACE2 expressed in HEK293 cells incubated for 2 hrs by Alphascreen assay; format: cell-based
Angiotensin-converting enzyme 2, sequence (Q9BYF1 whole entry): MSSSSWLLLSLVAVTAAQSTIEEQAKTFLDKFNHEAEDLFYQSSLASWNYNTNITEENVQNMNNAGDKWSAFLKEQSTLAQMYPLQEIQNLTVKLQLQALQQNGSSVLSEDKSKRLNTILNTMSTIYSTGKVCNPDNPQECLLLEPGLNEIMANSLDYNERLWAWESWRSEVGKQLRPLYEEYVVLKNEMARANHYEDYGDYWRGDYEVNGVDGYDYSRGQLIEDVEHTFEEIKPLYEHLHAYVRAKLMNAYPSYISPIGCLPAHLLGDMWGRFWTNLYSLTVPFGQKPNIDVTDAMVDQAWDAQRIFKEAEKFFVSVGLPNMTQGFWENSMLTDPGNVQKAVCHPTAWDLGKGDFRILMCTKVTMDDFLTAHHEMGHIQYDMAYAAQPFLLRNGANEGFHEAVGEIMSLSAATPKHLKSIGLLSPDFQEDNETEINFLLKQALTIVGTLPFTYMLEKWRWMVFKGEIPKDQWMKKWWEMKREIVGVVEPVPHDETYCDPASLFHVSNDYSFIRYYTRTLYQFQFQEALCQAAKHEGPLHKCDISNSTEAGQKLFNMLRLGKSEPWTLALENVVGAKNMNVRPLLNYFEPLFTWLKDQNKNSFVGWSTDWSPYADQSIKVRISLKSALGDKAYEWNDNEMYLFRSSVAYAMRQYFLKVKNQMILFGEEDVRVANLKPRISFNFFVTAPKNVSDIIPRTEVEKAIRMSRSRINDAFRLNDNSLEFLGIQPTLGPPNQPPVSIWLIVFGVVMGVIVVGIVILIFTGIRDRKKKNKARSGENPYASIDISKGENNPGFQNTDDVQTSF
How it was run: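 ACE2-Fc (2 nM) with His-tagged spike RBD, Wuhan variant (5 nM), plus protein A acceptor and nickel chelate donor beads (5 μg/mL each), in 20 mM Tris pH 7.4, 150 mM KCl, 0.05% CHAPS. Compounds added from 100× DMSO dilutions, in duplicate. 2 h at room temperature, then luminescence read. 100% = signal without RBD; 0% = both proteins plus DMSO.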

Homo sapiens = species: Homo sapiens; test: Selectivity index, ratio of IC50 for his tagged human PD-1/human Fc tagged PDL-1 interaction to IC50 for his-tagged FC tagged SARS-COV2 S-RBD binding to ACE2 (unknown origin)

Programmed cell death protein 1/Programmed cell death 1 ligand 1, sequence (Q15116 whole entry): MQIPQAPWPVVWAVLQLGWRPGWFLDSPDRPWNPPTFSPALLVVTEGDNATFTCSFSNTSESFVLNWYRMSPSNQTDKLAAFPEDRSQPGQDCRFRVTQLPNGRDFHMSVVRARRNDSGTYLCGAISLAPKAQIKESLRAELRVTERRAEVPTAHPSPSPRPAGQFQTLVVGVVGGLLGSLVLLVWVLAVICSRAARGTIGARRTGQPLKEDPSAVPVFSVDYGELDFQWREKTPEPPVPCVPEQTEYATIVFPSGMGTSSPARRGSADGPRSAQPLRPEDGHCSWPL
Programmed cell death protein 1/Programmed cell death 1 ligand 1, sequence (Q9NZQ7 whole entry): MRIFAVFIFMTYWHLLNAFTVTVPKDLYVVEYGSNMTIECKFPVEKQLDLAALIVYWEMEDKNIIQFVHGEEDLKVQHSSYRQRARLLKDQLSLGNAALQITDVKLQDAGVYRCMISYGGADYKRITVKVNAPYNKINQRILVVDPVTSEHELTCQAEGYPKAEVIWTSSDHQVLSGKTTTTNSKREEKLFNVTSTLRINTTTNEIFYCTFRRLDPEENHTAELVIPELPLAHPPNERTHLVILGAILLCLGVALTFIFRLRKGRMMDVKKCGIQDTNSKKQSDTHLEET

Compound | IC50 [1] [µM] | IC50 [2] [µM] | Ratio IC50 (Homo sapiens)
COc1cc(OC(C)=O)cc2c1OC(C)(CCC1=C(C)CCCC1(C)C)C=C2 (configuration not stated) | 66 | 63 | 1
COc1cc(O)c(-c2c(O)cc(OC)c3c2C=C[C@](C)(CCC2=C(C)CCCC2(C)C)O3)c2c1O[C@](C)(CCC1=C(C)CCCC1(C)C)C=C2 | 6 | 1 | 5.9
Oc1ccc([C@@H]2c3c(O)cc(O)cc3[C@@H]3c4c(cc(O)cc4[C@H]2[C@@H]2c4cc(O)cc5c4[C@@H](c4cc(O)cc(O)c4[C@H]2c2ccc(O)cc2)[C@H](c2ccc(O)cc2)O5)O[C@H]3c2ccc(O)cc2)cc1 | – | 0.25 | –
COc1cc(OC(C)=O)c(-c2c(OC(C)=O)cc(OC)c3c2C=C[C@](C)(CCC2=C(C)CCCC2(C)C)O3)c2c1O[C@](C)(CCC1=C(C)CCCC1(C)C)C=C2 | 37 | 7.3 | 5
COc1cc(OC(C)=O)c(-c2c(OC(C)=O)cc(OC)c3c2C=C[C@@](C)(CCC2=C(C)CCCC2(C)C)O3)c2c1O[C@](C)(CCC1=C(C)CCCC1(C)C)C=C2 | > 50 | 65 | –
